Results published in ChEMBL document CHEMBL4257575, “Discovery of Novel Flavonoid Dimers To Reverse Multidrug Resistance Protein 1 (MRP1, ABCC1) Mediated Drug Resistance in Cancers Using a High Throughput Platform with "Click Chemistry"” (J Med Chem, 2018).

What follows are molecules tested against Multidrug resistance-associated protein 1 (Homo sapiens, UniProt P33527) (assay: Inhibition of MRP1 in human 2008/MRP1 cells assessed as potentiation of doxorubicin-induced cytotoxicity by measuring cell survival at 2 uM after 5 days by MTS assay relative to control). Details: 120 h.
Multidrug resistance-associated protein 1, sequence (P33527 whole entry): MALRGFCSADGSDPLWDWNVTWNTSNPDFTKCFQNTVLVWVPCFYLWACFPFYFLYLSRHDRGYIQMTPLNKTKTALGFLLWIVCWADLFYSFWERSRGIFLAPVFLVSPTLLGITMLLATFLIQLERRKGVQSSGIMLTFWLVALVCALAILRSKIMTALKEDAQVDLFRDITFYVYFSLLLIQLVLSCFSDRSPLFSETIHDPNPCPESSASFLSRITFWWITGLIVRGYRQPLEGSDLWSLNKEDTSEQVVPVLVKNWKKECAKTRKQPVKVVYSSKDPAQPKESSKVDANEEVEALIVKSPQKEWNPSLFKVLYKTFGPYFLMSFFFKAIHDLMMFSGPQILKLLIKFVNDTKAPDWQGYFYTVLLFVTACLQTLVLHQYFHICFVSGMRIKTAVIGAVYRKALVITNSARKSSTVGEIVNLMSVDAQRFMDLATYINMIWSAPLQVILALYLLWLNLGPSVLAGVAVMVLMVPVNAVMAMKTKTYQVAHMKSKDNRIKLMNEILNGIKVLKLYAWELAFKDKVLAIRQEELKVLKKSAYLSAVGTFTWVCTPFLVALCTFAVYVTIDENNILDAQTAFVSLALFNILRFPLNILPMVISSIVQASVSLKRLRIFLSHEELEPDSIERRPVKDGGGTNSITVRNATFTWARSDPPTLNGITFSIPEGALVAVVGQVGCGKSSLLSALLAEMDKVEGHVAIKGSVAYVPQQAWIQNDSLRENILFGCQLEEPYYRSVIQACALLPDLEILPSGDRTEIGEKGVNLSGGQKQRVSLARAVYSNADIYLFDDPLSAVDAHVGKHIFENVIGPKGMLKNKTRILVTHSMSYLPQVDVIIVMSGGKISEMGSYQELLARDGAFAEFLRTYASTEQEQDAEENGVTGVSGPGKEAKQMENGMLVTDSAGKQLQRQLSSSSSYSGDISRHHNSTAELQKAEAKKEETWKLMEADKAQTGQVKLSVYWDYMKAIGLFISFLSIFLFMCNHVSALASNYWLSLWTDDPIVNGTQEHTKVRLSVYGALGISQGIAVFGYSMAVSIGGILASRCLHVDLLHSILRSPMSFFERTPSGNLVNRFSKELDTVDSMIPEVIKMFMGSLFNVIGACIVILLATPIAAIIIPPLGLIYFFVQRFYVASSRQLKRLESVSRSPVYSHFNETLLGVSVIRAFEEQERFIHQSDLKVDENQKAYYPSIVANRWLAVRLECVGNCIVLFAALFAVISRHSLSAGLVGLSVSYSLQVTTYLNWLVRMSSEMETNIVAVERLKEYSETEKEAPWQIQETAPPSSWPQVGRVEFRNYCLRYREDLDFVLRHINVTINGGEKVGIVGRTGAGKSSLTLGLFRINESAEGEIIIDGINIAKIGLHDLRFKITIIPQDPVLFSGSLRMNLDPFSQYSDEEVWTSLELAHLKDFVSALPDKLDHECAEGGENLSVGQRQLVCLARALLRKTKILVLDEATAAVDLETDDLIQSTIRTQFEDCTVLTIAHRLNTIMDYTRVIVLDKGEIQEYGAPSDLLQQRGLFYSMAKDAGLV
Type: cell-based
Outline: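 2008/MRP1 cells (retroviral human MRP1 transfectant; RPMI 1640, 10% FBS) at 4,000 per well, with 100 nM doxorubicin plus crude, unpurified click products in DMSO: 2 µM in the primary screen, 1 µM in the secondary. Incubated 5 days at 37 °C. MTS/PMS added for 2 h at 37 °C, absorbance read at 490 nm. % survival is relative to wells without DOX or product. Run in triplicate, at least three experiments.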
For CCc1ccc(O)c(C(=O)/C=C/c2ccc(OCCCCc3cn(CCOCCOCCOc4ccc(-c5cc(=O)c6cc(C)ccc6o5)cc4)nn3)cc2)c1, the Survival was 63%. Work on Cc1ccc2oc(-c3ccc(OCCOCCOCCN=[N+]=[N-])cc3)cc(=O)c2c1 yielded a Survival of 84%. With Cc1ccc2oc(-c3ccc(OCCOCCOCCn4cc(CNc5ccccc5)nn4)cc3)cc(=O)c2c1 the Survival was 86%. COc1cccc(COc2c(-c3ccc(OCCOCCn4cc(CCCOc5ccc(-c6cc(=O)c7cc(F)ccc7o6)cc5)nn4)cc3)oc3ccccc3c2=O)c1 gave a Survival of 86%. O=c1cc(-c2ccccc2)oc2cc(OCCN(Cc3ccccc3)Cc3cn(CCOc4cccc5c(=O)cc(-c6ccccc6)oc45)nn3)ccc12 showed a Survival of 80%. O=c1cc(-c2ccccc2)oc2cc(OCCn3cc(CN(Cc4ccccc4)Cc4cn(CCOc5ccc6occ(-c7ccccc7)c(=O)c6c5)nn4)nn3)ccc12 gave a Survival of 96%. For Cc1ccc(O)c(C(=O)/C=C/c2ccc(OCCCCc3cn(CCOCCOc4ccc(-c5cc(=O)c6cc(F)ccc6o5)cc4)nn3)cc2)c1, the Survival was 82%. COc1cccc(COc2c(-c3ccc(OCCCCc4cn(CCOCCOCCOc5ccc(-c6cc(=O)c7cc(F)ccc7o6)cc5)nn4)cc3)oc3ccccc3c2=O)c1 showed a Survival of 60%. With COc1cccc(COc2c(-c3ccc(OCCCCc4cn(CCOCCOc5ccc(-c6oc7ccccc7c(=O)c6OCc6ccccc6)cc5)nn4)cc3)oc3ccccc3c2=O)c1 the Survival was 68%. In the case of O=c1cc(-c2ccccc2)oc2cc(OCCOCCOCCn3cc(COCCOc4ccc5c(=O)cc(-c6ccccc6)oc5c4)nn3)ccc12, the Survival is reported as 60%. Work on COCOc1cc(OCc2ccccc2)c2c(=O)cc(-c3ccc(OCCCc4cn(CCOCCOCCOc5ccc(-c6cc(=O)c7cc(F)ccc7o6)cc5)nn4)cc3)oc2c1 yielded a Survival of 58%. O=c1cc(-c2ccc(OCCOCCOCCn3cc(CN(Cc4ccccc4)Cc4cn(CCOCCOCCOc5ccc(-c6cc(=O)c7cc(F)ccc7o6)cc5)nn4)nn3)cc2)oc2ccc(F)cc12 gave a Survival of 54%. In the case of Cc1ccc(C(=O)/C=C/c2ccc(OCCCCc3cn(CCOCCOc4ccc5c(=O)cc(-c6ccccc6)oc5c4)nn3)cc2)c(O)c1, the Survival is reported as 62%. With O=c1cc(-c2ccccc2)oc2cc(OCCOCCOCCn3cc(CNc4ccccc4)nn3)ccc12 the Survival was 90%. In the case of O=c1c(OCc2ccccc2)c(-c2ccc(OCCOCCn3cc(CNc4ccccc4)nn3)cc2)oc2ccccc12, the Survival is reported as 91%. Cc1ccc(C(=O)/C=C/c2ccc(OCCCCc3cn(CCOCCOc4ccc(-c5cc(=O)c6ccccc6o5)cc4)nn3)cc2)c(O)c1 showed a Survival of 57%. O=Cc1ccc(OCCCCc2cn(CCOCCOc3ccc(-c4cc(=O)c5ccccc5o4)cc3)nn2)cc1 gave a Survival of 75%. O=c1cc(-c2ccccc2)oc2cc(OCCOCCn3cc(CN(Cc4ccccc4)Cc4cn(CCOCCOc5ccc6oc(-c7ccccc7)cc(=O)c6c5)nn4)nn3)ccc12 showed a Survival of 76%. Molecule O=c1cc(-c2ccccc2)oc2cc(OCCCCc3cn(CCOc4cccc5c(=O)cc(-c6ccccc6)oc45)nn3)ccc12 has a Survival of 60%. In the case of COc1cccc(COc2c(-c3ccc(OCCOCCn4cc(CCN5C(=O)c6ccccc6C5=O)nn4)cc3)oc3ccccc3c2=O)c1, the Survival is reported as 75%. In the case of O=c1cc(-c2ccc(OCCOCCn3cc(CN(Cc4cn(CCOCCOc5ccc(-c6cc(=O)c7cc(F)ccc7o6)cc5)nn4)Cc4cn(CCOCCOc5ccc(-c6cc(=O)c7cc(F)ccc7o6)cc5)nn4)nn3)cc2)oc2ccc(F)cc12, the Survival is reported as 76%. Cc1ccc(O)c(C(=O)/C=C/c2ccc(OCCCCc3cn(CCOCCOCCOc4ccc(-c5cc(=O)c6cc(F)ccc6o5)cc4)nn3)cc2)c1 gave a Survival of 72%. Work on C#CCCCOc1ccc(-c2cc(=O)c3ccc(F)cc3o2)cc1 yielded a Survival of 79%. C#CCCCCOc1ccc(-c2oc3ccccc3c(=O)c2OCc2cccc(OC)c2)cc1 gave a Survival of 71%. In the case of O=C(/C=C/c1ccc(OCCCCc2cn(CCOCCOc3ccc(-c4oc5ccccc5c(=O)c4OCc4ccccc4)cc3)nn2)cc1)c1ccc(F)cc1O, the Survival is reported as 69%. For O=C(/C=C/c1ccc(OCCCCc2cn(CCOCCOCCOc3ccc4c(=O)cc(-c5ccccc5)oc4c3)nn2)cc1)c1ccc(F)cc1O, the Survival was 67%. O=c1cc(-c2ccccc2)oc2cc(OCCCc3cn(CCOCCOCCOc4ccc5c(=O)cc(-c6ccccc6)oc5c4)nn3)ccc12 showed a Survival of 57%. Molecule CCc1ccc(O)c(C(=O)/C=C/c2ccc(OCCCCc3cn(CCOc4cccc5c(=O)cc(-c6ccccc6)oc45)nn3)cc2)c1 has a Survival of 86%. In the case of O=c1cc(-c2ccc(OCCCc3cn(CCOCCOCCOc4ccc5c(=O)cc(-c6ccccc6)oc5c4)nn3)cc2)oc2cc(F)ccc12, the Survival is reported as 52%. Cc1ccc(O)c(C(=O)/C=C/c2ccc(OCCCCc3cn(CCOCCOc4ccc(-c5oc6ccccc6c(=O)c5OCc5ccccc5)cc4)nn3)cc2)c1 gave a Survival of 68%. With O=c1cc(-c2ccc(OCCCc3cn(CCOCCOc4ccc(-c5cc(=O)c6cc(F)ccc6o5)cc4)nn3)cc2)oc2cc(F)ccc12 the Survival was 55%. Molecule Cc1ccc(O)c(C(=O)/C=C/c2ccc(OCCCCc3cn(CCOCCOCCOc4ccc(-c5cc(=O)c6cc(C)ccc6o5)cc4)nn3)cc2)c1 has a Survival of 67%. Cc1ccc2oc(-c3ccc(OCCOCCOCCn4cc(CN(Cc5cn(CCOCCOCCOc6ccc(-c7cc(=O)c8cc(C)ccc8o7)cc6)nn5)Cc5cn(CCOCCOCCOc6ccc(-c7cc(=O)c8cc(C)ccc8o7)cc6)nn5)nn4)cc3)cc(=O)c2c1 gave a Survival of 71%. Work on O=c1c(OCc2ccccc2)c(-c2ccc(OCCOCCOCCn3cc(-c4cccc(-c5cn(CCOCCOCCOc6ccc(-c7oc8ccccc8c(=O)c7OCc7ccccc7)cc6)nn5)c4)nn3)cc2)oc2ccccc12 yielded a Survival of 80%. Work on COc1cccc(COc2c(-c3ccc(OCCCCc4cn(CCOCCOc5ccc(-c6cc(=O)c7cc(F)ccc7o6)cc5)nn4)cc3)oc3ccccc3c2=O)c1 yielded a Survival of 65%. With COc1cccc(COc2c(-c3ccc(OCCCCc4cn(CCOCCOc5cccc(-c6oc7ccccc7c(=O)c6OCc6ccccc6)c5)nn4)cc3)oc3ccccc3c2=O)c1 the Survival was 75%. Cc1ccc2oc(-c3ccc(OCCOCCOCCn4cc(COCCOc5ccc6c(=O)cc(-c7ccccc7)oc6c5)nn4)cc3)cc(=O)c2c1 was tested, and the Survival was 54%. Cc1ccc(C(=O)/C=C/c2ccc(OCCCCc3cn(CCOCCOCCOc4ccc5c(=O)cc(-c6ccccc6)oc5c4)nn3)cc2)c(O)c1 gave a Survival of 72%. C#CCCCCOc1ccc(/C=C/C(=O)c2ccccc2O)cc1 showed a Survival of 102%. O=c1c(OCc2ccccc2)c(-c2ccc(OCCOCCOCCn3cc(CNc4ccccc4)nn3)cc2)oc2ccccc12 showed a Survival of 87%. O=c1cc(-c2ccccc2)oc2cc(OCCOCCn3cc(-c4cccc(-c5cn(CCOCCOc6ccc7oc(-c8ccccc8)cc(=O)c7c6)nn5)c4)nn3)ccc12 was tested, and the Survival was 76%. In the case of COc1cccc(COc2c(-c3ccc(OCCOCCn4cc(-c5ccc(-c6cn(CCOCCOc7ccc(-c8oc9ccccc9c(=O)c8OCc8cccc(OC)c8)cc7)nn6)cc5)nn4)cc3)oc3ccccc3c2=O)c1, the Survival is reported as 88%. For O=C(/C=C/c1ccc(OCCCCc2cn(CCOCCOc3cccc(-c4oc5ccccc5c(=O)c4OCc4ccccc4)c3)nn2)cc1)c1ccccc1O, the Survival was 83%. In the case of O=c1cc(-c2ccccc2)oc2cc(OCCCc3cn(CCOCCOc4ccc(-c5cc(=O)c6cc(F)ccc6o5)cc4)nn3)ccc12, the Survival is reported as 55%. With O=c1cc(-c2ccccc2)oc2cc(OCCCc3cn(CCOCCOc4ccc(-c5oc6ccccc6c(=O)c5OCc5ccccc5)cc4)nn3)ccc12 the Survival was 51%. With CN(CCN(C)Cc1cn(CCOCCOCCOc2ccc(-c3cc(=O)c4cc(F)ccc4o3)cc2)nn1)Cc1cn(CCOCCOCCOc2ccc(-c3cc(=O)c4cc(F)ccc4o3)cc2)nn1 the Survival was 79%.
